In general, Ki refers to a measure of affinity in units of concentration, obtained from inhibition or displacement. Lower therefore signals tighter binding.

One assay deals with T1, Adenosine receptor A3 (Homo sapiens, UniProt P0DMS8).
T1 sequence (P0DMS8 whole entry): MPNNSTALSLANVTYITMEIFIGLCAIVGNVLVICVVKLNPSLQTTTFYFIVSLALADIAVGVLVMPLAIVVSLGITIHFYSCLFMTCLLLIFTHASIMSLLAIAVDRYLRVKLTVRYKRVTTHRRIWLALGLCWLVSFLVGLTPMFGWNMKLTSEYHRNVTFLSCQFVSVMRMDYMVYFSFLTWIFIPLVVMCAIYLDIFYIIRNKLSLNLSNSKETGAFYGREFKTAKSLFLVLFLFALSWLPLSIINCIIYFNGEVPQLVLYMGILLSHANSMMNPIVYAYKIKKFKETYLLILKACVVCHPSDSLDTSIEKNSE
The assay is described as follows: Displacement of [125I]ABA from human adenosine A3 receptor. On the technique in general: Loss of bound radioactivity is the signal in a displacement assay; it reports binding, not function.

Assay [1] deals with T2, Adenosine receptor A1 (Homo sapiens, UniProt P30542).
T2 sequence (P30542 whole entry): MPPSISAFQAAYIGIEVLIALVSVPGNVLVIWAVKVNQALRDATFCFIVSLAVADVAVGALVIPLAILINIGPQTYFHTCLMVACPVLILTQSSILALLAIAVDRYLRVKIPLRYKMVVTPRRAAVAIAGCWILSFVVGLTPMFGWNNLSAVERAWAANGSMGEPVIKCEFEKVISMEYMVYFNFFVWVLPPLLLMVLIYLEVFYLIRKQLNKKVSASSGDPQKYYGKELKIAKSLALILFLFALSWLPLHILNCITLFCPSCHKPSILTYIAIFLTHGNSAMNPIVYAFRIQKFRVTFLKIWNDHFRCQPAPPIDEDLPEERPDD
The assay is described as follows: Displacement of [125I]ABA from human adenosine A1 receptor.

Assay [2] has as its target T3, Adenosine receptor A1 (Rattus norvegicus, UniProt P25099).
T3 sequence (P25099 whole entry): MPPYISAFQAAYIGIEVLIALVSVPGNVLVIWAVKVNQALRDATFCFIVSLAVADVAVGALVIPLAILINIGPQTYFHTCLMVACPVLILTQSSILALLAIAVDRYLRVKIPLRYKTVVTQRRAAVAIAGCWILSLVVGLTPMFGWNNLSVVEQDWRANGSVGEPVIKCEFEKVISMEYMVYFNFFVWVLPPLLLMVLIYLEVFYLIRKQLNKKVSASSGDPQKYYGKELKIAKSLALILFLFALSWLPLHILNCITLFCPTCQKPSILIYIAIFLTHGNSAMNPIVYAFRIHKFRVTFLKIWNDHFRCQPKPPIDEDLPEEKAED
Kind of assay: Displacement of [3H]DPCPX from adenosine A1 receptor in rat cerebral cortex. In short, it runs like this:
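Rat brain membranes (cerebral cortex for A1, striatum for A2A) homogenized in 10 mM EDTA/10 mM Na-HEPES pH 7.4 with protease inhibitors, washed, stored at -80 °C. 40-70 µg protein incubated in triplicate with radioligand plus seven competitor concentrations in HEPES/EDTA buffer with 2 units/mL adenosine deaminase, 2.5 h, 21 °C. A1: [3H]DPCPX 2 nM, nonspecific with 10 µM NECA; A2A: [3H]ZM241385 0.5-1.2 nM, nonspecific with 10 µM XAC. GF/C filtration; single-site fit, Cheng-Prusoff Ki.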

SMILES strings stand for the structures.

As to `CCCn1c2nc(C34CCC(O)(CC3)CC4)nc-2c2n(c1=O)C[C@@H](C(C)C)N2` [(R)-2-(4-hydroxybicyclo[2.2.2]octan-1-yl)-8-isopropyl-4-propyl-7,8-dihydro-1H-imidazo[1,2-g]purin-5(4H)-one], the Ki on Adenosine receptor A3 was > 10000 nM; on Adenosine receptor A1 [1] it was 35 nM. As to `CCCn1c2nc(C34CCC(O)(CC3)CC4)nc-2c2n(c1=O)CC[C@@H](C)N2` [(R)-2-(4-hydroxybicyclo[2.2.2]octan-1-yl)-9-methyl-4-propyl-8,9-dihydropyrimido[1,2-g]purin-5(1H,4H,7H)-one], the Ki at Adenosine receptor A1 [2] is > 250 nM. As for `CCCn1c2nc(C34CCC(CCC(=O)O)(CC3)CC4)nc-2c2n(c1=O)C[C@@H](C(C)C)N2` [(R)-3-(4-(8-isopropyl-5-oxo-4-propyl-4,5,7,8-tetrahydro-1H-imidazo[1,2-g]purin-2-yl)bicyclo[2.2.2]octan-1-yl)propanoic acid], at Adenosine receptor A3, the Ki is > 10000 nM. The same measure, in the same setting: the value for `CCCn1c2nc(C34CCC(O)(CC3)CC4)nc-2c2n(c1=O)C[C@@H](CC)N2` [(R)-8-ethyl-2-(4-hydroxybicyclo[2.2.2]octan-1-yl)-4-propyl-7,8-dihydro-1H-imidazo[1,2-g]purin-5(4H)-one] was > 10000 nM.

Take `CCCn1c2nc(C34CCC(O)(CC3)CC4)nc-2c2n(c1=O)CC[C@@H](CC)N2` [(R)-9-ethyl-2-(4-hydroxybicyclo[2.2.2]octan-1-yl)-4-propyl-8,9-dihydropyrimido[1,2-g]purin-5(1H,4H,7H)-one]: at Adenosine receptor A1 [2], the Ki is > 250 nM. Still for that read-out and setting: the value for `CCCn1c2nc(C34CCC(O)(CC3)CC4)nc-2c2n(c1=O)C[C@H](CC)N2` [(S)-8-ethyl-2-(4-hydroxybicyclo[2.2.2]octan-1-yl)-4-propyl-7,8-dihydro-1H-imidazo[1,2-g]purin-5(4H)-one] was > 100 nM.

The values above are taken from BindingDB's records for doi:10.1021/jm060539t (Biogen Idec, 2006).
